Consider 42 compounds from ChEMBL document CHEMBL4004839, “Targeting Bacillosamine Biosynthesis in Bacterial Pathogens: Development of Inhibitors to a Bacterial Amino-Sugar Acetyltransferase from Campylobacter jejuni” (J Med Chem, 2017).

Test [1] concerns the target T1, UDP-N-acetylbacillosamine N-acetyltransferase (Campylobacter jejuni subsp. jejuni serotype O:2 (strain ATCC 700819 /NCTC 11168), UniProt Q0P9D1).
T1 sequence (Q0P9D1 whole entry): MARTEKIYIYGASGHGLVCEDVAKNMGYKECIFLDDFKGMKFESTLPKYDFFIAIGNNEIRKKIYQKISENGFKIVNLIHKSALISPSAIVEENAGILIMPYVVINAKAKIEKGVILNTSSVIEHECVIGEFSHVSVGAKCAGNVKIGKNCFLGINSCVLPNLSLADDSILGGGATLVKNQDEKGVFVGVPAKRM
Briefly: Inhibition of Campylobacter jejuni NCTC 11168 PglD acetyltransferase expressed in Escherichia coli BL-21(DE3) strain (Stratagene) assessed as release of CoASH preincubated for 30 mins followed by addition of 300 uM AcCoA and 500 uM UDP-4-aminosugar as substrate by Ellman's method. Summed up:
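Continuous DTNB read-out of CoASH release. Inhibitor (DMSO stock) preincubated 30 min at RT with PglD in 50 mM HEPES pH 7.8, 1 mM MgCl2, 0.05 mg/mL BSA, 0.001% Triton X-100. […] Initial rates over 5 min at RT, A412. IC50 derived.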

For test [2], the target named is T2, UDP-N-acetylbacillosamine N-acetyltransferase (Campylobacter jejuni subsp. jejuni serotype O:2 (strain ATCC 700819 /NCTC 11168)) (UniProt Q0P9D1).
T2 sequence (whole entry): T1 sequence (Q0P9D1 whole entry)
Briefly: Binding affinity to Campylobacter jejuni NCTC 11168 PglD acetyltransferase expressed in Escherichia coli BL-21(DE3) strain (Stratagene) assessed as change in melting temperature at 100 uM by Sypro orange dye-based differential scanning fluorimetry.

Test [3] concerns the target T1, UDP-N-acetylbacillosamine N-acetyltransferase. Description: Inhibition of Campylobacter jejuni NCTC 11168 PglD acetyltransferase expressed in Escherichia coli BL-21(DE3) strain (Stratagene) assessed as release of CoASH preincubated for 45 mins followed by addition of AcCoA and UDP-4-aminosugar measured after 30 mins by fragment-based high-throughput screening analysis. Summed up:
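End-point screen with compounds at 10 μM final. Started with 100 μM UDP-4-aminosugar, quenched at 30 min with 2 mM DTNB, 1 mM EDTA, 20% 1-propanol (final). Developed 5 min, read at 405 nm.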

The target in test [4] is T2, UDP-N-acetylbacillosamine N-acetyltransferase (Campylobacter jejuni subsp. jejuni serotype O:2 (strain ATCC 700819 /NCTC 11168)). Description: Effect on quaternary structure of Campylobacter jejuni NCTC 11168 PglD acetyltransferase expressed in Escherichia coli BL-21(DE3) strain (Stratagene) assessed as polydispersity index of PgID at 250 uM by dynamic light scattering method (reference value: 31%). Summed up: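 Recombinant C. jejuni PglD (His8-TEV construct, tag removed, Ni-NTA then size-exclusion purified) at 25 μM, with or without 250 μM inhibitor, in 50 mM HEPES 7.5, 100 mM NaCl, 3% DMSO final. Scattering measured at 90° with 685 nm laser; analysed with Rayleigh scattering model to give radius and polydispersity index.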

Test [5] has the same target. Description: Effect on quaternary structure of Campylobacter jejuni NCTC 11168 PglD acetyltransferase expressed in Escherichia coli BL-21(DE3) strain (Stratagene) assessed as hydrodynamic radius of apo PgID at 250 uM by dynamic light scattering method (reference value: 34 Angstrom). The procedure, abridged: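 DLS on 25 μM PglD with or without 250 μM inhibitor in 50 mM HEPES 7.5, 100 mM NaCl, 3% DMSO final. Scattering measured at 90° with 685 nm laser. Radius and polydispersity index derived with a Rayleigh scattering model.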

The target of test [6] is T1, UDP-N-acetylbacillosamine N-acetyltransferase. Briefly: Competitive inhibition of Campylobacter jejuni NCTC 11168 PglD acetyltransferase expressed in Escherichia coli BL-21(DE3) strain (Stratagene) assessed as release of CoASH preincubated for 30 mins followed by addition of UDP-4-aminosugar and 5 fold excess AcCoA as substrate by Ellman's method. The procedure, abridged: (§1)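 Same continuous DTNB-coupled PglD assay: 30 min RT inhibitor–enzyme preincubation, 3 nM PglD, HEPES pH 7.8 buffer, A412 initial rates over 5 min. IC50 determined while raising one substrate above standard (300 μM AcCoA, 500 μM UDP-4-amino-sugar): AcCoA raised 2- or 5-fold, or UDP-4-amino-sugar raised to higher levels.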

Test [7] shares this target. Briefly: Competitive inhibition of Campylobacter jejuni NCTC 11168 PglD acetyltransferase expressed in Escherichia coli BL-21(DE3) strain (Stratagene) assessed as release of CoASH preincubated for 30 mins followed by addition of UDP-4-aminosugar and 2 fold excess AcCoA as substrate by Ellman's method. Summed up:
as §1

The target of test [8] is T2, UDP-N-acetylbacillosamine N-acetyltransferase (Campylobacter jejuni subsp. jejuni serotype O:2 (strain ATCC 700819 /NCTC 11168)). Description: Competitive inhibition of Campylobacter jejuni NCTC 11168 PglD acetyltransferase expressed in Escherichia coli BL-21(DE3) strain (Stratagene) assessed as release of CoASH preincubated for 30 mins followed by addition of AcCoA and higher levels of UDP-4-aminosugar as substrate by Ellman's method. The procedure, abridged:
as §1

The source made the active and inactive calls. The rule behind the calls is not given here.

Turning to `Cc1ccc(CCNc2nc(CCc3ccccc3)nc3sc(C(=O)O)c(C)c23)cc1`, in test [1], the 50% inhibitory concentration (IC50) was found to be 0.72 µM.
Turning to `Cc1ccccc1CCNc1nc(CCc2ccccc2)nc2sc(C(=O)O)c(C)c12`, in test [1], the concentration for half-maximal inhibition (IC50) was 0.25 µM. Further, the ΔTm in test [2] is 14.3 °C.
Consider `CNc1nc(CCc2cccc(OC)c2)nc2sc(C(=O)O)c(C)c12`, for which the half-inhibitory concentration (IC50) in test [1] was 1.1 µM. Moreover, in test [2], the shift in melting temperature (ΔTm) came out at 8.4 °C.
Take `Cc1c(C(=O)O)sc2nc(CCc3ccccc3)nc(NCCN)c12`: the IC50 in test [1] stood at 1.6 µM. In addition, in test [2], the ΔTm worked out at 3.6 °C.
The matching figures for `Cc1c(C(=O)O)sc2nc(CCc3ccccc3)nc(NCCc3ccc4c(c3)OCO4)c12`: 0.59 µM and 11.5 °C.
As for `CNc1nc(CCc2cccc(NC(C)=O)c2)nc2sc(C(=O)O)c(C)c12`, the IC50 in test [1] was 3.5 µM.
For the compound `CO[C@@H](CNc1nc(C[C@H](C)c2ccccc2)nc2sc(C(=O)O)c(C)c12)c1ccccc1`, the IC50 in test [1] stood at 2 µM. In addition, in test [2], the ΔTm was found to be 9.4 °C.
In the case of `O=C(O)c1cc(-c2ccco2)[nH]n1`, in test [3], the IC50 was determined as 8400 µM.
Regarding `Cc1c(C(=O)O)sc2nc[nH]c(=O)c12`, the concentration for half-maximal inhibition (IC50) in test [3] came out at 860 µM.
`CC(=O)Nc1ccc(CCc2nc(NCCN)c3c(C)c(C(=O)O)sc3n2)cc1`: the IC50 in test [1] turned out to be 1.4 µM. The thermal shift (ΔTm) in test [2] amounted to 5.3 °C.
Consider `COc1ccc(CCNc2nc(CCc3ccccc3)nc3sc(C(=O)O)c(C)c23)cc1`, for which the concentration for half-maximal inhibition (IC50) in test [1] came to 0.54 µM.
For the compound `Cc1c(C(=O)O)sc2nc(/C=C/c3ccc4[nH]ccc4c3)[nH]c(=O)c12`, the IC50 in test [3] is 1 µM.
For the compound `CNc1nc(CCc2ccccc2)nc2sc(C(=O)O)c(C)c12`, in test [1], the IC50 worked out at 2.2 µM. Moreover, in test [2], the ΔTm was 7.4 °C.
In the case of `Cc1c(C(=O)O)sc2nc(CCc3ccccc3)nc(NCCc3ccccc3)c12`, the IC50 in test [1] turned out to be 1.4 µM. In addition, the ΔTm in test [2] stood at 13.2 °C.
For the compound `CO[C@H](CNc1nc(CCc2ccc(NC(C)=O)cc2)nc2sc(C(=O)O)c(C)c12)c1ccccc1`, the IC50 in test [1] was determined as 0.27 µM. Besides, the Activity in test [4] was 24%; in test [5], 36 Angstrom. Also, the ΔTm in test [2] came out at 12.5 °C.
`CNc1nc(CCc2ccccc2NC(C)=O)nc2sc(C(=O)O)c(C)c12`: the half-inhibitory concentration (IC50) in test [1] was 9 µM.
As for `Cc1c(C(=O)O)sc2nc(CCc3ccccc3)nc(NC3Cc4ccccc4C3)c12`, the IC50 in test [1] was found to be 1 µM.
The same measure, in the same setting: in the case of `Cc1c(C(=O)O)sc2nc(CCc3ccccc3)nc(NCc3ccccc3)c12` it was 4.5 µM.
As to `CNc1nc(CCc2cccc(C(F)(F)F)c2)nc2sc(C(=O)O)c(C)c12`, the half-inhibitory concentration (IC50) in test [1] is 4.6 µM. The ΔTm in test [2] came to 7.4 °C.
Turning to `Cc1c(C(=O)O)sc2nc(CCc3ccccc3)nc(NCCc3ccc(F)cc3)c12`, in test [1], the half-maximal inhibitory concentration (IC50) is 0.42 µM.
Consider `Cc1c(C(=O)O)sc2nc(C(C)C)[nH]c(=O)c12`, for which, in test [3], the IC50 turned out to be 122 µM.
For the compound `CO[C@@H](CNc1nc(C[C@@H](C)c2ccccc2)nc2sc(C(=O)O)c(C)c12)c1ccccc1`, in test [1], the concentration for half-maximal inhibition (IC50) is 0.87 µM.
As for `CNc1nc(CCCc2ccccc2)nc2sc(C(=O)O)c(C)c12`, the half-maximal inhibitory concentration (IC50) in test [1] stood at 4.4 µM. Also, in test [2], the ΔTm was determined as 7.9 °C.
The corresponding values for `Cc1c(C(=O)O)sc2nc(CCc3ccccc3)nc(NCCc3ccncc3)c12` are 0.39 µM and 12 °C.
`CNc1nc(CCc2cccc(OC)c2)nc2cc(C(=O)O)sc12`: the concentration for half-maximal inhibition (IC50) in test [1] was 1.4 µM. Besides, the ΔTm in test [2] amounted to 5.9 °C.
Consider `CO[C@H](CNc1nc(C[C@@H](C)c2ccccc2)nc2sc(C(=O)O)c(C)c12)c1ccccc1`, for which the IC50 in test [1] stood at 0.42 µM. In test [2], the ΔTm stood at 9.9 °C.
The matching figures for `Cc1c(C(=O)O)sc2nc(CCc3ccccc3)nc(NCCc3ccccc3F)c12`: 0.48 µM and 13.2 °C.
Take `COc1cccc(CCNc2nc(CCc3ccccc3)nc3sc(C(=O)O)c(C)c23)c1`: the IC50 in test [1] was 0.45 µM.
Consider `CNc1nc(CCc2cccc(Cl)c2)nc2sc(C(=O)O)c(C)c12`, for which the IC50 in test [1] came out at 2.1 µM. Besides, the ΔTm in test [2] was 9.4 °C.
Consider `COc1cc(CCNc2nc(CCc3ccccc3)nc3sc(C(=O)O)c(C)c23)cc(OC)c1`, for which the 50% inhibitory concentration (IC50) in test [1] came out at 0.37 µM; in test [6], 1.4 µM; in test [7] it was 0.63 µM. Besides, in test [8], the inhibition entry is “Active”.
Regarding `CNc1nc(CCc2ccc3c(c2)OCO3)nc2sc(C(=O)O)c(C)c12`, the IC50 in test [1] is 1.8 µM. Further, the ΔTm in test [2] is 7.4 °C.
For the compound `CNc1nc(CCc2ccc(NC(C)=O)cc2)nc2sc(C(=O)O)c(C)c12`, in test [1], the IC50 came out at 2.4 µM.
Consider `Cc1c(C(=O)O)sc2nc(CCc3ccccc3)nc(NCCc3cccc(F)c3)c12`, for which, in test [1], the IC50 came out at 0.39 µM.
In the case of `CNc1nc(CCc2cccc(F)c2)nc2sc(C(=O)O)c(C)c12`, in test [1], the half-maximal inhibitory concentration (IC50) was 2.3 µM. The shift in melting temperature (ΔTm) in test [2] worked out at 8.9 °C.
For the compound `CNc1nc(CCCCc2ccccc2)nc2sc(C(=O)O)c(C)c12`, the IC50 in test [1] is 4.1 µM. Besides, the thermal shift (ΔTm) in test [2] is 7.4 °C.
For the compound `CO[C@H](CNc1nc(C[C@H](C)c2ccccc2)nc2sc(C(=O)O)c(C)c12)c1ccccc1`, the IC50 in test [1] turned out to be 1.1 µM. Moreover, in test [2], the shift in melting temperature (ΔTm) worked out at 10.4 °C.
As for `CNc1nc(CCc2ccccc2)nc2cc(C(=O)O)sc12`, the IC50 in test [1] is 3.9 µM. Moreover, the thermal shift (ΔTm) in test [2] came out at 4.8 °C.
Take `CC(=O)Nc1ccc(CCc2nc(NCCc3ccccn3)c3c(C)c(C(=O)O)sc3n2)cc1`: in test [1], the IC50 amounted to 0.28 µM. In addition, the ΔTm in test [2] was determined as 11.5 °C.
On to `Cc1cccc(CCNc2nc(CCc3ccccc3)nc3sc(C(=O)O)c(C)c23)c1`, for which, in test [1], the IC50 was found to be 0.42 µM.
On to `Cc1c(C(=O)O)sc2nc(CCc3ccccc3)nc(NCCc3cccnc3)c12`, for which, in test [1], the concentration for half-maximal inhibition (IC50) was 0.34 µM. The thermal shift (ΔTm) in test [2] is 12 °C.
`Cc1c(C(=O)O)sc2nc(CCc3ccccc3)nc(NCCc3ccccn3)c12`: the half-maximal inhibitory concentration (IC50) in test [1] is 0.42 µM. Besides, in test [2], the thermal shift (ΔTm) amounted to 12.5 °C.
As to `COc1ccccc1CCNc1nc(CCc2ccccc2)nc2sc(C(=O)O)c(C)c12`, the IC50 in test [1] was 0.48 µM. Further, in test [2], the ΔTm was found to be 13.7 °C.
